Results gathered from unrelated publications.
Lines come from different studies, so protocols differ.
EGFR: Epidermal growth factor receptor (EGFR, Homo sapiens, UniProt P00533)
AMY1A: Alpha-amylase 1A (AMY1A, Homo sapiens, UniProt P0DUB6)
Ephx2: Bifunctional epoxide hydrolase 2 (Ephx2, Mus musculus, UniProt P34914)
APC: Adenomatous polyposis coli protein (APC, Homo sapiens, UniProt P25054)

The IC50 of `Cc1ncc(CN2CCN(Cc3ccccn3)CC2)c2cc(C(=O)c3ccc4c(c3)OCCO4)oc12` is reported as 40.5 nM (EGFR; enzyme activity, inhibitor, ADP detection).
`Oc1ccc([C@@H]2c3c(O)cc(O)cc3[C@@H]3c4c(cc(O)c5c4[C@@H]2[C@H](c2ccc(O)cc2)[C@H]5c2cc(O)cc4c2[C@@H](c2cc(O)cc(O)c2)[C@H](c2ccc(O)cc2)O4)O[C@H]3c2ccc(O)cc2)cc1` has an IC50 of 5300 nM (AMY1A; enzyme activity, inhibitor).
For `O=C(Nc1ccc(-c2ccc3ncccc3c2)cc1)C1CCN(S(=O)(=O)c2ccccc2Cl)CC1`, the IC50 was 87.7 nM (Ephx2; enzyme activity, inhibitor, fluorescence).
`Cc1ccc2c(-c3cc4c(CN5CCN(Cc6ccccn6)CC5)cnc(C)c4o3)cc(=O)oc2c1` has an IC50 of 5.77 nM (Epidermal growth factor receptor (EGFR, Homo sapiens, UniProt P00533, C797S/L858R/T790M); enzyme activity, inhibitor, ADP detection).
`O=C(Nc1ccc(-c2ccnc3ccccc23)cc1)C1CCN(S(=O)(=O)c2ccccc2Cl)CC1` has an IC50 of 28.6 nM (Ephx2; enzyme activity, inhibitor, fluorescence).
`CC(C)C[C@H](NC(=O)[C@H](Cc1ccc2ccccc2c1)NC(=O)[C@H](CCC(=O)O)NC(=O)c1cccc(C(F)(F)F)c1)C(=O)NC1CC1c1ccccc1` (stereo partly drawn) has an IC50 of 10700 nM (APC; ligand displacement, FP).
For `O=C(Nc1ccc(-c2ccc3cccnc3c2)cc1)C1CCN(S(=O)(=O)c2ccccc2Cl)CC1`, the IC50 was 38.2 nM (Ephx2; enzyme activity, inhibitor, fluorescence).
`CC(C)C[C@H](NC(=O)[C@H](Cc1ccc2ccccc2c1)NC(=O)[C@H](CCC(=O)O)NC(=O)c1ccccn1)C(=O)NC1CC1c1ccccc1` (stereo partly drawn) has an IC50 of 30200 nM (APC; ligand displacement, FP).
For `Cc1c(Cc2ccccc2)c(=O)oc2c(C)c(OCC(=O)NN=Cc3ccco3)ccc12`, the IC50 was 559 nM (EGFR; enzyme activity, inhibitor, ATP luminescence).
`COc1ccc2nc3cc(Cl)ccc3c(Nc3cc(CN4CCCC4)c(O)c(CN4CCCC4)c3)c2n1` has an IC50 of > 125000 nM (Palmitoyl-protein thioesterase 1 (Homo sapiens, UniProt P50897); enzyme activity, inhibitor).
`CC(C)C[C@H](NC(=O)[C@H](Cc1ccc2ccccc2c1)NC(=O)[C@H](CCC(=O)O)NC(=O)C1N=CN=N1)C(=O)NC1CC1c1ccccc1` (stereo partly drawn) gave an IC50 of 81300 nM (APC; ligand displacement, FP).
`OC[C@H]1O[C@@H](Oc2cc3c4c(c2)[C@@H]([C@@H]2c5cc(O)cc6c5[C@@H](c5cc(O)cc(O)c5[C@H]2c2ccc(O)cc2)[C@H](c2ccc(O)cc2)O6)[C@H](c2ccc(O)cc2)c2c(O)cc(O)cc2[C@H]4[C@H](c2ccc(O)cc2)O3)[C@H](O)[C@@H](O)[C@@H]1O` gave an IC50 of > 100000 nM (AMY1A; enzyme activity, inhibitor).
The IC50 of `C=CC(=O)Nc1cc2c(Nc3ccc(OCc4ccccn4)c(Cl)c3)ncnc2cc1OCCN1CCOCC1` is reported as 1.5 nM (Epidermal growth factor receptor (EGFR, Homo sapiens, UniProt P00533, L858R/T790M); enzyme activity, inhibitor).
For `Cc1ncc(CN2CCc3ccccc3C2)c2cc(C(=O)c3ccc4c(c3)OCCO4)oc12`, the IC50 was 12.9 nM (EGFR; enzyme activity, inhibitor, ADP detection).
`COc1cc(C(=O)N[C@@H](CCC(=O)O)C(=O)N[C@@H](Cc2ccc3ccccc3c2)C(=O)N[C@@H](CC(C)C)C(=O)NC2CC2c2ccccc2)ccn1` (stereo partly drawn) has an IC50 of 38900 nM (APC; ligand displacement, FP).
